Measurements from ChEMBL document CHEMBL1123193, “The lysine pathway as a target for a new genera of synthetic antibacterial antibiotics?” (1986).
In brackets after ≈: the same amount, converted by molar mass.

Columns and labels:
[1] = system: Escherichia coli; assay: Minimum inhibitory concentration required for the inhibition of Escherichia coli ATCC 9637; format: functional
Method in brief: (§1)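 Agar dilution on Davis and Mingioli solid medium, supplemented with amino acids where needed. MIC taken as the lowest concentration giving complete growth inhibition, expressed in micrograms.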

[2] = system: Escherichia coli; assay: Compound is evaluated for the inhibition of bacterial growth (Escherichia coli ATCC 9637) in the liquid medium at 5 mmol of amino acid; format: functional
Method in brief: (§2)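 Davis and Mingioli liquid medium, 4.8 mL, inoculated with 0.2 mL of an 18-h liquid culture of the test organism, with 0.1 mL of compound solution added. Growth followed by absorbance at 660 nm. Percent inhibition calculated after 6 h at 37 °C.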

[3] = system: Escherichia coli; assay: Compound is evaluated for the inhibition of bacterial growth (Escherichia coli ATCC 9637) in the liquid medium at 1 mmol of amino acid; format: functional; method in brief: as §2
[4] = system: Escherichia coli; assay: Percent of inhibition of diaminopimelic acid decarboxylase at 2 mmol of amino acids, 1.05 mmol/L of labeled meso-DAP, and 32 umol/L of PLP
Method in brief: (§3)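 Enzyme was meso-DAP decarboxylase isolated and purified from E. coli ATCC 9637. Inhibition measured as decarboxylation of labeled meso-DAP in the presence of the test amino acid.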

[5] = system: Escherichia coli; assay: Percent of inhibition of diaminopimelic acid decarboxylase at 5 mmol of amino acids, 1.05 mmol/L of labeled meso-DAP, and 32 umol/L of PLP; method in brief: as §3
[6] = system: Escherichia coli; assay: Percent of inhibition of v decarboxylase at 1 mmol of amino acids, 1.05 mmol/L of labeled meso-DAP, and 32 umol/L of PLP; method in brief: as §3
[7] = system: Escherichia coli; assay: Compound is evaluated for the inhibition of bacterial growth (Escherichia coli ATCC 9637) in the liquid medium at 2 mmol of amino acid; format: functional; method in brief: as §2
[8] = system: Pseudomonas aeruginosa; assay: Minimum inhibitory concentration required for the inhibition of Pseudomonas aeruginosa A22; format: functional; method in brief: as §1
[9] = system: Escherichia coli; assay: Percent of inhibition of diaminopimelic acid decarboxylase at 1 mmol of amino acid; method in brief: as §3
[10] = system: Escherichia coli; assay: Percent of inhibition of diaminopimelic acid decarboxylase at 5 mmol of amino acid; method in brief: as §3
[11] = system: Escherichia coli; assay: Percent of inhibition of diaminopimelic acid decarboxylase at 10 mmol of amino acids, 1.05 mmol/L of labeled meso-DAP, and 32 umol/L of PLP; method in brief: as §3
[12] = system: Escherichia coli; assay: Percent of inhibition of diaminopimelic acid decarboxylase at 1 mmol of amino acids, 1.05 mmol/L of labeled meso-DAP, and 32 umol/L of PLP; method in brief: as §3
[13] = system: Escherichia coli; assay: Compound is evaluated for the growth of Escherichia coli W7 in the liquid medium at 100 ug/mL.; Absence of growth; format: functional, organism-based
[14] = system: Escherichia coli; assay: Compound is evaluated for the growth of Escherichia coli W7 in the presence lysine in liquid medium; Growth is observed; format: functional, organism-based
[15] = system: Providencia rettgeri; assay: Minimum inhibitory concentration compared to D-cycloserine, against Proteus rettgeri 53.100; format: functional; method in brief: as §1
[16] = system: Providencia alcalifaciens; assay: Minimum inhibitory concentration compared to D-cycloserine, against providencia alcalifaciens 58.62; format: functional; method in brief: as §1
[17] = system: Klebsiella pneumoniae; assay: Minimum inhibitory concentration compared to D-cycloserine, against Klebsiella pneumoniae 53.153; format: functional; method in brief: as §1
[18] = system: Escherichia coli; assay: Minimum inhibitory concentration compared to D-cycloserine, against Escherichia coli ATCC 9637; format: functional; method in brief: as §1
[19] = system: Serratia marcescens; assay: Minimum inhibitory concentration compared to D-cycloserine, against Serratia marcescens A 174; format: functional; method in brief: as §1
[20] = Minimum inhibitory concentration compared to D-cycloserine, against Moraxella glucidolytica 52.90; format: functional; method in brief: as §1
[21] = system: Serratia liquefaciens; assay: Minimum inhibitory concentration compared to D-cycloserine, against Serratia liquefaciens 52.56; format: functional; method in brief: as §1
[22] = system: Escherichia coli; assay: Minimum inhibitory concentration compared to D-cycloserine, against Escherichia coli UB 1005; format: functional; method in brief: as §1
[23] = system: Pseudomonas aeruginosa; assay: Minimum inhibitory concentration compared to D-cycloserine, against Pseudomonas aeruginosa A22; format: functional; method in brief: as §1
[24] = system: Enterobacter cloacae; assay: Minimum inhibitory concentration compared to D-cycloserine, against Enterobacter cloacae 60.22
[25] = system: Escherichia coli; assay: Minimum inhibitory concentration compared to D-cycloserine, against Escherichia coli DC2; format: functional; method in brief: as §1
[26] = system: Citrobacter freundii; assay: Minimum inhibitory concentration compared to D-cycloserine, against Citrobacter freundii 55.13; format: functional; method in brief: as §1
[27] = system: Enterobacter cloacae; assay: Minimum inhibitory concentration compared to D-cycloserine, against Enterobacter cloacae 60.22; remark: listed apart in the source
[28] = system: Escherichia coli; assay: Percent of inhibition of DAP decarboxylase at 10 mmol of amino acids, 1.05 mmol/L of labeled meso-DAP, and 32 umol/L of PLP; method in brief: as §3
[29] = system: Escherichia coli; assay: Percent of inhibition of diaminopimelic acid decarboxylase at 1 mmol of amino acid, 1.05 mmol/L of labeled meso-DAP, and 32 umol/L of PLP; method in brief: as §3
[30] = system: Escherichia coli; assay: Percent of inhibition of diaminopimelic acid decarboxylase at 2 mmol of amino acid, 1.05 mmol/L of labeled meso-DAP, and 32 umol/L of PLP; method in brief: as §3
[31] = system: Pseudomonas aeruginosa; assay: Not Plasmodium species; format: functional
[32] = system: Escherichia coli; assay: Percent of inhibition of diaminopimelic acid decarboxylase at 10 mmol of amino acid, 1.05 mmol/L of labeled meso-DAP, and 32 umol/L of PLP; method in brief: as §3
[33] = system: Escherichia coli; assay: Percent of inhibition of diaminopimelic acid decarboxylase at 5 mmol of amino acid, 1.05 mmol/L of labeled meso-DAP, and 32 umol/L of PLP; method in brief: as §3
[34] = Pseudomonas aeruginosa, read-out: MIC
[35] = Escherichia coli, ATCC 9637, read-out: MIC

SMILES: CC(N)(CCCC(N)C(=O)O)C(=O)O (stereo unspecified)
- MIC [1]: 512 µg/mL (≈ 2510 µM)
- Inhibition [2]: 90%
- Inhibition [3]: 38%
- inhibition [4]: 18%
- inhibition [5]: 35%
- inhibition [6]: 8%
- Inhibition [7]: 74%

SMILES: C=C(CC(N)C(=O)O)CC(N)C(=O)O (single isomer, unassigned; (-))
- MIC ([1]; Escherichia coli, ATCC 9637): 4 µg/mL (≈ 19.8 µM)
- MIC [8, 34]: 4 µg/mL (≈ 19.8 µM)

SMILES: NC(/C=C(\Cl)CC(N)C(=O)O)C(=O)O (stereo unspecified)
- inhibition [9]: 18%
- MIC [1]: > 128 µg/mL
- inhibition [10]: 53%
- Inhibition [2]: 50%

SMILES: C/C(=C/C(N)C(=O)O)CC(N)C(=O)O (stereo unspecified)
- Inhibition [2]: 55%
- Inhibition [3]: 0%
- inhibition [4]: 33%
- inhibition [11]: 73%
- inhibition [5]: 54%
- inhibition [12]: 17%
- Inhibition [7]: 0%

SMILES: NCCCC[C@H](N)C(=O)O
- Bacterial growth [13]: Absence of growth

SMILES: N[C@H](CCC[C@H](N)C(=O)O)C(=O)O
- Bacterial growth [13]: Absence of growth

SMILES: C=C(CC(N)C(=O)O)CC(N)C(=O)O (stereo in doubt; 4) [listing 1 of 2 here]
- Bacterial growth [14]: Growth
- inhibition [11]: 30%
- inhibition [5]: 15%
- inhibition [12]: 5%

SMILES: C=C(CC(N)C(=O)O)CC(N)C(=O)O (stereo in doubt; 4) [listing 2 of 2 here]
- MIC [15]: 128 µg/mL (≈ 633 µM)
- MIC [16]: 128 µg/mL (≈ 633 µM)
- MIC [1]: 2 µg/mL (≈ 9.89 µM)
- Inhibition [2]: 95%
- Inhibition [3]: 90%
- MIC [17]: 32 µg/mL (≈ 158 µM)
- MIC [18]: 32 µg/mL (≈ 158 µM)
- MIC [19]: 2 µg/mL (≈ 9.89 µM)
- MIC [20]: 16 µg/mL (≈ 79.1 µM)
- MIC [21]: 2 µg/mL (≈ 9.89 µM)
- MIC [22]: 2 µg/mL (≈ 9.89 µM)
- MIC [8]: 4 µg/mL (≈ 19.8 µM)
- MIC [23]: 16 µg/mL (≈ 79.1 µM)
- MIC [24]: 16 µg/mL (≈ 79.1 µM)
- Inhibition [7]: 90%
- MIC [25]: 32 µg/mL (≈ 158 µM)
- MIC [26]: 16 µg/mL (≈ 79.1 µM)

SMILES: C=C(C[C@@H](N)C(=O)O)C[C@H](N)C(=O)O
- MIC [15]: 64 µg/mL (≈ 317 µM)
- MIC [27]: 16 µg/mL (≈ 79.1 µM)
- MIC [16]: 128 µg/mL (≈ 633 µM)
- MIC [1]: 2 µg/mL (≈ 9.89 µM)
- MIC [17]: 16 µg/mL (≈ 79.1 µM)
- MIC [18]: 32 µg/mL (≈ 158 µM)
- inhibition [28]: 30%
- MIC [19]: 4 µg/mL (≈ 19.8 µM)
- MIC [20]: 16 µg/mL (≈ 79.1 µM)
- MIC [21]: 2 µg/mL (≈ 9.89 µM)
- MIC [22]: 2 µg/mL (≈ 9.89 µM)
- MIC [8, 34]: 4 µg/mL (≈ 19.8 µM)
- inhibition [5]: 22%
- MIC [23]: 16 µg/mL (≈ 79.1 µM)
- inhibition [12]: 8%
- MIC [25]: 4 µg/mL (≈ 19.8 µM)
- MIC [26]: 32 µg/mL (≈ 158 µM)

SMILES: C=C(CC(N)C(=O)O)CC(N)C(=O)O (stereo in doubt; (+)-4)
- MIC [1]: 6 µg/mL (≈ 29.7 µM)
- MIC [8]: 6 µg/mL (≈ 29.7 µM)

SMILES: NC(/C=C/CC(N)C(=O)O)C(=O)O (stereo unspecified)
- Inhibition [2]: 0%
- Inhibition [3]: 0%
- inhibition [29]: 65%
- inhibition [30]: 77%
- Inhibition [7]: 0%

SMILES: C=C(C[C@@H](N)C(=O)O)C[C@@H](N)C(=O)O.C=C(C[C@H](N)C(=O)O)C[C@H](N)C(=O)O
- MIC [15]: 64 µg/mL
- MIC [27]: 16 µg/mL
- MIC [16]: 32 µg/mL
- MIC [1]: 2 µg/mL
- MIC [17]: 16 µg/mL
- MIC [18]: 16 µg/mL
- MIC [19]: 4 µg/mL
- MIC [20]: 8 µg/mL
- MIC [21]: 4 µg/mL
- inhibition [11]: 20%
- MIC [22]: 8 µg/mL
- MIC [8, 34]: 4 µg/mL
- inhibition [5]: 10%
- MIC [23]: 32 µg/mL
- inhibition [12]: 5%
- MIC [25]: 8 µg/mL
- MIC [26]: 8 µg/mL

SMILES: C[C@@H]1O[C@@H]1P(=O)(O)O [FOSFOMYCIN]
- MIC [1, 35]: 16 µg/mL (≈ 116 µM)
- MIC [31]: 32 µg/mL (≈ 232 µM)

SMILES: N[C@@H]1CONC1=O [CYCLOSERINE]
- MIC [15]: 128 µg/mL (≈ 1250 µM)
- MIC [27]: 2 µg/mL (≈ 19.6 µM)
- MIC [16]: 8 µg/mL (≈ 78.4 µM)
- MIC [1, 35]: 0.25 µg/mL (≈ 2.45 µM)
- MIC [17]: 8 µg/mL (≈ 78.4 µM)
- MIC [31]: 128 µg/mL (≈ 1250 µM)
- MIC [18]: 0.5 µg/mL (≈ 4.9 µM)
- MIC [19]: 128 µg/mL (≈ 1250 µM)
- MIC [20]: 128 µg/mL (≈ 1250 µM)
- MIC [21]: 8 µg/mL (≈ 78.4 µM)
- MIC [22]: 32 µg/mL (≈ 313 µM)
- MIC [23]: 64 µg/mL (≈ 627 µM)
- MIC [25]: 128 µg/mL (≈ 1250 µM)
- MIC [26]: 2 µg/mL (≈ 19.6 µM)

SMILES: CC(N)(/C=C/CC(N)C(=O)O)C(=O)O (stereo unspecified)
- Inhibition [2]: 0%
- inhibition [29]: 0%
- inhibition [30]: 0%
- Inhibition [7]: 0%

SMILES: CC1(C)S[C@@H]2[C@H](NC(=O)[C@H](N)c3ccccc3)C(=O)N2[C@H]1C(=O)O [AMPICILLIN]
- MIC [1, 35]: 5 µg/mL (≈ 14.3 µM)
- MIC [31]: 512 µg/mL (≈ 1470 µM)

SMILES: CC(CC(N)C(=O)O)CC(N)C(=O)O (stereo unspecified)
- Inhibition [2]: 0%
- inhibition [29]: 12%
- inhibition [32]: 55%
- Inhibition [7]: 0%
- inhibition [33]: 43%

SMILES: C/C(=C\C(N)C(=O)O)CC(N)C(=O)O (stereo unspecified)
- Inhibition [2]: 50%
- Inhibition [3]: 0%
- inhibition [4]: 20%
- inhibition [5]: 50%
- Inhibition [7]: 21%
